Here are results for 22 compounds from ChEMBL document CHEMBL1777756, “Discovery of Novel Benzo[a]phenoxazine SSJ-183 as a Drug Candidate for Malaria” (ACS Med Chem Lett, 2010).

The structures appear in SMILES notation. Bounds are passed on as bounds.

By IC50 is commonly meant the point on the concentration scale where inhibition reaches its midpoint. For orientation: inhibition in vivo means the change of the read-out against control, counted positive when it falls.

Series [1] can be described thus: Selectivity index, ratio of IC50 for rat L6 cells to IC50 for Plasmodium falciparum K1. It is filed as toxicity, cell-based. As to conditions: read-out: Ratio IC50. The procedure, abridged: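 Selectivity index is IC50 against L-6 cells divided by IC50 against chloroquine/pyrimethamine-resistant P. falciparum K1. Each IC50 is the mean of two independent assays.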

Series [2] has as its system Plasmodium berghei. Kind of series: Antimalarial activity against Plasmodium berghei NK-65 infected in ICR mouse assessed as survival days at 100 mg/kg, po administered as single dose (reference value: 6 days). It is filed as functional. The procedure, abridged: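 Female ICR mice infected with P. berghei NK-65 received a single oral dose of 100 mg/kg on day 1. The compound was given as a suspension in 5% glucose/10% ethanol or in 7% Tween 80/3% ethanol. Parasitemia was read on day 4 as percent reduction relative to untreated controls, and mean survival days were recorded.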

A further series relates to L6. Kind of series: Cytotoxicity against rat L6 cells. It is filed as cell-based. The procedure, abridged: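 Cytotoxicity was tested against L-6 rat myoblasts, with IC50 determined. Values are the mean of two independent assays.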
A further series concerns Plasmodium falciparum. Kind of series: Antimalarial activity against chloroquine and pyrimethamine resistant Plasmodium falciparum K1. It is filed as functional, organism-based. The procedure, abridged:
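IC50 was determined in vitro against the chloroquine- and pyrimethamine-resistant P. falciparum K1 strain. Values are the mean of two independent assays.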

Series [3] deals with Plasmodium berghei. Kind of series: Antimalarial activity against Plasmodium berghei NK-65 infected in ICR mouse assessed as inhibition of parasitemia at 100 mg/kg, po administered as single dose on day 1 measured on day 4. The class given is functional. The procedure, abridged:
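Compound was formulated at 100 mg/kg in 5% glucose/10% ethanol or in 7% Tween 80/3% ethanol. The suspension was given as a single oral dose on day 1 to female ICR mice infected with P. berghei NK-65. Parasitemia was determined on day 4 after infection. Treated-group mean is expressed as percent difference from the control-group mean.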

On to `CCN(CC)c1ccc2nc3c4ccccc4/c(=N\c4ncccn4)cc-3oc2c1`, for which, in series [1], the selectivity ratio was found to be 2730. The MSD in the series on Plasmodium berghei [2] turned out to be 6.3 days. The 50% inhibitory concentration (IC50) turned out to be 13600 nM with L6 and 5 nM with Plasmodium falciparum. Further, the inhibition in vivo at 100 mg/kg in the series on Plasmodium berghei [3] came out at 3.3%.
`CCN(CC)c1ccc2nc3c4ccccc4/c(=N/c4cc[n+](Cc5ccccc5)cc4)cc-3oc2c1.[Cl-]`: the selectivity ratio in series [1] was determined as 31. Also, the MSD in the series with Plasmodium berghei [2] came to 7.3 days. The IC50 with L6 amounted to 750 nM; in the series with Plasmodium falciparum, 24 nM. The inhibition in vivo at 100 mg/kg in the series on Plasmodium berghei [3] stood at 39%.
Regarding `CCN(CC)c1ccc2nc3c4ccc(Br)cc4/c(=N/c4ccncc4)cc-3oc2c1`, the selectivity ratio in series [1] is above 17300. Besides, in the series on Plasmodium berghei [2], the MSD was determined as 6.6 days. In addition, the IC50 is above 190000 nM with L6 and 11 nM in the series with Plasmodium falciparum. Besides, the inhibition in vivo at 100 mg/kg in the series on Plasmodium berghei [3] was 14.2%.
On to `CCN(CC)c1ccc2nc3c4ccccc4/c(=N/c4cc[n+](C)cc4)cc-3oc2c1.[I-]`, for which the selectivity ratio in series [1] is 174. For the same compound, the MSD in the series with Plasmodium berghei [2] turned out to be 6.6 days. The concentration for half-maximal inhibition (IC50) was 1560 nM with L6 and 9 nM in the series on Plasmodium falciparum. Besides, the inhibition in vivo at 100 mg/kg with Plasmodium berghei [3] came out at 22%.
For the compound `CCN(CC)c1ccc2nc3c4ccccc4/c(=N\c4ccccn4)cc-3oc2c1`, the selectivity ratio in series [1] worked out at 1050. In addition, the MSD with Plasmodium berghei [2] came out at 8.3 days. Besides, the IC50 in the series with L6 worked out at 15800 nM; in the series with Plasmodium falciparum it was 15 nM. Also, the inhibition in vivo at 100 mg/kg in the series with Plasmodium berghei [3] was above 99.9%.
On to `CCN(CC)c1ccc2nc3c4ccccc4/c(=N/c4ccc(C)cc4)cc-3oc2c1.Cl`, for which the selectivity ratio in series [1] was 531. The MSD in the series with Plasmodium berghei [2] came to 6.3 days. Also, the IC50 with L6 came out at 123000 nM; with Plasmodium falciparum, 232 nM. The inhibition in vivo at 100 mg/kg with Plasmodium berghei [3] came out at 0%.
With `CCN(CC)c1ccc2nc3c4ccccc4/c(=N\c4cccnc4)cc-3oc2c1`, the selectivity ratio in series [1] stood at 5090. For the same compound, in the series on Plasmodium berghei [2], the MSD came out at 10 days. The figures for the IC50 with L6 and in the series with Plasmodium falciparum were 117000 nM and 23 nM, respectively. Also, the inhibition in vivo at 100 mg/kg with Plasmodium berghei [3] worked out at 62.7%.
The matching figures for `c1ccc2/c(=N/c3ccncc3)cc3oc4cc(N5CCOCC5)ccc4nc-3c2c1`: 3340, 7.3 days, 96900 nM, 29 nM and 97.9%.
The matching figures for `CCN(CC)c1ccc2nc3c4ccccc4/c(=N/c4nc5ccc(OC)cc5s4)cc-3oc2c1`: 1490, 6.3 days, 168000 nM, 112 nM and 11.4%.
For `CCN(CC)c1ccc2nc3c4ccccc4/c(=N\c4ncc(Cl)cc4Cl)cc-3oc2c1` the same measures were 2860, 6.3 days, 180000 nM, 63 nM and 14.7%.
Take `CC[N+](CC)=c1ccc2nc3c(ccc4ccccc43)oc-2c1`: the selectivity ratio in series [1] was 6.3. Besides, the results for the concentration for half-maximal inhibition (IC50) in the series with L6 and in the series on Plasmodium falciparum were 3820 nM and 606 nM, respectively.
Consider `CCCCN(CCCC)c1ccc2nc3c4ccccc4/c(=N/c4ccncc4)cc-3oc2c1.Cl.Cl`, for which, in series [1], the selectivity ratio turned out to be 327. Moreover, in the series on Plasmodium berghei [2], the MSD was 6.3 days. The half-maximal inhibitory concentration (IC50) amounted to 63800 nM in the series with L6 and 195 nM in the series with Plasmodium falciparum. In addition, the inhibition in vivo at 100 mg/kg with Plasmodium berghei [3] was 5.6%.
As to `CCN(CC)c1ccc2nc3c4ccccc4/c(=N/c4ccccc4)cc-3oc2c1.Cl`, the selectivity ratio in series [1] stood at 863. Also, in the series with Plasmodium berghei [2], the MSD was 6.3 days. Besides, the IC50 was 165000 nM in the series on L6 and 191 nM in the series on Plasmodium falciparum. In the series with Plasmodium berghei [3], the inhibition in vivo at 100 mg/kg worked out at 0%.
Take `CCCN(CCC)c1ccc2nc3c4ccccc4/c(=N/c4ccncc4)cc-3oc2c1.Cl.Cl`: the selectivity ratio in series [1] stood at 1340. For the same compound, the MSD in the series with Plasmodium berghei [2] turned out to be 6.3 days. In addition, the results for the concentration for half-maximal inhibition (IC50) with L6 and in the series on Plasmodium falciparum were 67100 nM and 50 nM, respectively. Also, the inhibition in vivo at 100 mg/kg in the series on Plasmodium berghei [3] came out at 15.3%.
For `CCN(CC)c1ccc2nc3c4ccc(Br)cc4/c(=N/c4ccccn4)cc-3oc2c1` the same measures were above 5010, 6.3 days, above 190000 nM, 38 nM and 12.7%.
The matching figures for `CN(C)c1ccc2nc3c4ccccc4/c(=N/c4ccncc4)cc-3oc2c1`: 20400, 10 days, 165000 nM, 8.1 nM and above 99.9%.
For `CCN(CCNS(C)(=O)=O)c1cc(C)c2nc3c4ccccc4/c(=N/c4ccncc4)cc-3oc2c1.Cl.Cl` the same measures were 887, 15.7 days, 14800 nM, 17 nM and above 99.9%.
As to `CCN(CC)CCCC(C)Nc1ccnc2cc(Cl)ccc12` (stereo not given) [CHLOROQUINE], in the series on Plasmodium berghei [2], the MSD is 12.6 days. Besides, the inhibition in vivo at 100 mg/kg in the series with Plasmodium berghei [3] was above 99.9%.
Regarding `CC[N+](CC)=c1ccc2nc3c(cc(N)c4ccccc43)oc-2c1.[Cl-]` [NILE BLUE HYDROCHLORIDE], the selectivity ratio in series [1] turned out to be 2760. Moreover, in the series on Plasmodium berghei [2], the MSD is 6.6 days. For the same compound, the half-maximal inhibitory concentration (IC50) in the series with L6 was 43100 nM; in the series with Plasmodium falciparum, 15.6 nM. Moreover, the inhibition in vivo at 100 mg/kg with Plasmodium berghei [3] was 15%.
For `CCN(CC)c1ccc2nc3c4ccccc4c(=O)cc-3oc2c1` [NILE RED] the same measures were 76, 6.3 days, 65900 nM, 868 nM and 15%.
Turning to `CCN(CC)c1cc(C)c2nc3c4ccccc4/c(=N/c4ccncc4)cc-3oc2c1.Cl.Cl`, the selectivity ratio in series [1] was found to be 481. In the series with Plasmodium berghei [2], the MSD is 13 days. In addition, the IC50 with L6 turned out to be 86600 nM; in the series on Plasmodium falciparum, 180 nM. Besides, the inhibition in vivo at 100 mg/kg with Plasmodium berghei [3] turned out to be 99.7%.
The matching figures for `CCN(CC)c1ccc2nc3c4ccccc4/c(=N\c4ccc5ccccc5n4)cc-3oc2c1`: 2520, 10.3 days, 67900 nM, 27 nM and 81%.
